Experimental findings from ChEMBL document CHEMBL1828617, “The activity of dispiro peroxides against Fasciola hepatica” (2011) are described below.

Calls of active or inactive are those of the source. The calls are words filed in the database; no cut-off is given here.

In experiment [1] the test system is Fasciola hepatica. The experiment can be described thus: Antiparasitic activity against Fasciola hepatica infected in rat assessed as cure rate at 100 mg/kg, po administered as single dose measured after 6 days post treatment. Format: functional, organism-based. More on the design: dose 100 mg/kg. The method, boiled down: (§1)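 Rats harbouring adult F. hepatica, treated at 8–13 weeks post-infection with a single oral dose given as a suspension in 7% (v/v) Tween 80 and 3% (v/v) EtOH. Killed at day 6 post-treatment. Adult flukes recovered from bile ducts and livers. Worm burden reduction taken from mean total worm burdens of treated versus untreated control rats. Cures = rats cured/rats treated. Significance by Kruskal-Wallis test.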

The test system of experiment [2] is Fasciola hepatica. As to the kind of experiment: Antiparasitic activity against Fasciola hepatica infected in rat assessed as reduction in worm burden at 100 mg/kg, po administered as single dose measured after 6 days post treatment. The format is functional. Details: scale not given: the % may be the effect or the level left. The essentials: as §1
In experiment [3] the test system is Fasciola hepatica. The experiment can be described thus: Antiparasitic activity against Fasciola hepatica infected in rat assessed as reduction in worm burden at 50 mg/kg, po administered as single dose measured after 6 days post treatment. More on the design: scale not given: the % may be the effect or the level left. The format is functional. The essentials:
as §1

Experiment [4] deals with Fasciola hepatica. As to the kind of experiment: Antiparasitic activity against Fasciola hepatica infected in rat assessed as reduction in worm burden at 25 mg/kg, po administered as single dose measured after 6 days post treatment. More on the design: scale not given: the % may be the effect or the level left. Format: functional. The method, boiled down:
as §1

For experiment [5], the system named is Fasciola hepatica. As to the kind of experiment: Antiparasitic activity against Fasciola hepatica infected in rat assessed as cure rate at 50 mg/kg, po administered as single dose measured after 6 days post treatment. The format is functional, organism-based. Details: dose 50 mg/kg. The method, boiled down: as §1
In experiment [6] the test system is Fasciola hepatica. As to the kind of experiment: Antiparasitic activity against Fasciola hepatica infected in rat assessed as cure rate at 25 mg/kg, po administered as single dose measured after 6 days post treatment. Format: functional, organism-based. Details: dose 25 mg/kg. The method, boiled down: as §1

Take `O=C(O)[C@H]1CC[C@@]2(CC1)OOC1(CCCCC1)O2`: the outcome in experiment [1] was inactive. In addition, in experiment [2], the Activity is recorded as 26%.
As for `O=C(O)[C@H]1CC[C@]2(CC1)COC1(OO2)C2CC3CC(C2)CC1C3` (some centres undefined), in experiment [2], the Activity was determined as 61%.
As to `O=C(O)C[C@H]1CC[C@]2(CC1)OOC1(O2)C2CC3CC(C2)CC1C3` (some centres undefined), in experiment [1], the outcome was Active. Also, the Activity in experiment [2] was 100%.
The matching figures for `O=C(O)[C@H]1CC[C@]2(CC1)OO[C@]1(O2)C2CC3CC(C2)CC1C3`: “inactive” and 52%.
Take `O=C(O)C1CCC2(CC1)OOC1(CCCCC1)OO2`: the outcome in experiment [1] was Active. Moreover, the results for the Activity in experiment [2] and in experiment [3] were 100% and 61%, respectively.
Regarding `O=C(O)c1ccc([C@H]2CC[C@]3(CC2)COC2(OO3)C3CC4CC(C3)CC2C4)cc1` (some centres undefined), the result in experiment [1] and in experiment [5] was Active. Besides, the Activity is reported as 0% in experiment [4], 100% in experiment [2] and 100% in experiment [3].
For `O=C(O)c1ccc(C2CCC3(CC2)OOC2(O3)C3CC4CC(C3)CC2C4)cc1` (centres undefined), in experiment [1], the outcome was Active. The Activity in experiment [2] was 100%; in experiment [3], 19%. In addition, the result in experiment [5] was inactive.
On to `O=C(O)c1ccc(C2CCC3(CC2)OOC2(OO3)C3CC4CC(C3)CC2C4)cc1` (centres undefined), for which the Activity in experiment [2] came out at 92%.
In the case of `O=C(O)C1CCC2(CC1)OOC1(OO2)C2CC3CC(C2)CC1C3` (centres undefined), in experiment [1], the outcome was Active. Further, the Activity is 100% in experiment [2] and 48% in experiment [3].
As for `C[C@H]1[C@H](OC(=O)CCC(=O)O)O[C@@H]2O[C@@]3(C)CC[C@H]4[C@H](C)CC[C@@H]1[C@@]24OO3` [ARTESUNATE], the Activity in experiment [2] is 30%.
On to `O=C(O)[C@H]1CC[C@]2(CC1)COC1(CCCCC1)OO2`, for which the outcome in experiment [1] was Active. The Activity is given as 100% in experiment [2] and 71% in experiment [3]. Further, in experiment [5], the outcome was inactive.
Consider `O=C(O)C[C@H]1CC[C@]2(CC1)COC1(OO2)C2CC3CC(C2)CC1C3` (some centres undefined), for which the outcome in experiment [1] and in experiment [5] was Active. Also, the Activity in experiment [4] was found to be 88%; in experiment [2] it was 100%; in experiment [3] it was 100%.
In the case of `O=C(O)CC1CCC2(CC1)OCC1(OO2)C2CC3CC(C2)CC1C3` (centres undefined), the result in experiment [1] was inactive. The Activity in experiment [2] is recorded as 0%.
As to `O=C(O)CC1CCC2(CC1)OOC1(CCCCC1)OO2`, the result in experiment [1] was inactive. Further, the Activity in experiment [2] is 29%.
Turning to `O=C(O)C[C@H]1CC[C@]2(CC1)COC1(CCCCC1)OO2`, in experiment [2], the Activity is on record as 95%.
Turning to `O=C(O)CC1CCC2(CC1)OOC1(OO2)C2CC3CC(C2)CC1C3` (centres undefined), in experiment [6], the result was inactive. The outcome in experiment [1] and in experiment [5] was Active. The Activity was found to be 71% in experiment [4], 100% in experiment [2] and 100% in experiment [3].
